In publication PMC2975463 (Biochemistry, 2009):
“Also recorded” adds a separate entry of the source. Read-outs that look alike come from different tables or passages of the source.

Legend:
Oxidation = assay type: in vitro ADME, rat; settings: for enzymatic oxidation in rat liver cytosol: result in words
Summary of the method: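 Rat liver cytosol (5 mg/mL) with varied base-adduct concentrations and 0.4% DMSO, prewarmed 5 min at 37 °C, then started with substrate. Etheno-guanine bases: 0.1 M NaOH stocks, 0.8 M potassium phosphate pH 7.6, extracts in 0.1 M NaOH, HPLC-UV at 285 nm. Heptanone base: DMSO stock, room-temperature setup, UV at 300 nm. Km and vmax came from nonlinear one-site binding fits.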

[1] = biological target: Bovine XO from buttermilk (Bos taurus, UniProt P80457); experiment: Oxidation of 1,N^2-ε-Gua with purified XO; assay type: biochemical; settings: for oxidation by purified bovine XO: result in words
[2] = Glycolytic cleavage of 2′-deoxynucleoside adducts in rat liver cytosol; assay type: in vitro ADME; settings: result in words
Summary of the method: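 Reactions (ice-prepared) contained 5 mg/mL rat liver cytosol, varied adduct concentrations, 0.4% DMSO and 0.1 M potassium phosphate pH 7.4. One etheno-deoxyadenosine adduct was also run in 0.1 M Tris-HCl pH 7.4 without inorganic phosphate. After 5 min at 37 °C, substrate was added to start. Ice-cold methanol stopped reactions; samples were centrifuged at 200000g for 30 min. Supernatants went to reversed-phase HPLC-UV for base formation.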

[3] = oxidation in rat liver cytosol; cited from earlier work
[4] = biological target: T1, xanthine oxidoreductase (XOR) (Rattus norvegicus, UniProt P22985); experiment: Effect of XOR and AO inhibitors on 1,N^2-ε-Gua oxidation in rat liver cytosol; assay type: biochemical; settings: result in words
Summary of the method: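 Rat liver cytosol (5 mg/mL final) in 0.8 M potassium phosphate (pH 7.6) with 0.4% DMSO. Substrate stock was in 0.1 M NaOH; 84 μM substrate was used with increasing inhibitor concentrations. Mixes were prepared on ice, equilibrated 5 min at 37 °C, and started by adding substrate. Extracts were taken up in 0.1 M NaOH for reversed-phase HPLC-UV (285 nm). IC50 was fitted by nonlinear regression (one-site competition).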

[5] = biological target: T1, xanthine oxidoreductase (XOR); assay type: biochemical; settings: co-incubation in rat liver cytosol, result in words
Summary of the method: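 Rat liver cytosol (5 mg/mL final) in 0.1 M potassium phosphate (pH 7.4) with 0.4% DMSO, co-incubated with inhibitors. Substrate stock was in DMSO, and mixes were prepared at room temperature. Reactions were equilibrated 5 min at 37 °C and started by adding substrate. Extracts were dissolved in methanol for C18 HPLC (formic acid water/methanol gradient) with UV at 300 nm.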

[6] = biological target: T2, purine nucleoside phosphorylase (PNP) (Homo sapiens, UniProt P00491); experiment: Incubations of 1,N^6-ε-dA and dIno with purified human PNP; assay type: biochemical; settings: dIno versus 1,N^6-ε-dA
T2 sequence (P00491 1-289): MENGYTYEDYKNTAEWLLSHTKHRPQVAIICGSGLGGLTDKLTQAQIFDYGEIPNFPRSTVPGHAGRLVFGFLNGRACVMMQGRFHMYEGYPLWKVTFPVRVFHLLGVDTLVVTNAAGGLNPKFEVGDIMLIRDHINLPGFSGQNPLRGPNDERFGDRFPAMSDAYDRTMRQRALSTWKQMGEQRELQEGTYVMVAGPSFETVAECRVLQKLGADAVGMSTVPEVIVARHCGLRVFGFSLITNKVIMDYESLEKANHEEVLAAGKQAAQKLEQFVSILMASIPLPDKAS

Bovine XO from buttermilk, sequence (P80457 whole entry): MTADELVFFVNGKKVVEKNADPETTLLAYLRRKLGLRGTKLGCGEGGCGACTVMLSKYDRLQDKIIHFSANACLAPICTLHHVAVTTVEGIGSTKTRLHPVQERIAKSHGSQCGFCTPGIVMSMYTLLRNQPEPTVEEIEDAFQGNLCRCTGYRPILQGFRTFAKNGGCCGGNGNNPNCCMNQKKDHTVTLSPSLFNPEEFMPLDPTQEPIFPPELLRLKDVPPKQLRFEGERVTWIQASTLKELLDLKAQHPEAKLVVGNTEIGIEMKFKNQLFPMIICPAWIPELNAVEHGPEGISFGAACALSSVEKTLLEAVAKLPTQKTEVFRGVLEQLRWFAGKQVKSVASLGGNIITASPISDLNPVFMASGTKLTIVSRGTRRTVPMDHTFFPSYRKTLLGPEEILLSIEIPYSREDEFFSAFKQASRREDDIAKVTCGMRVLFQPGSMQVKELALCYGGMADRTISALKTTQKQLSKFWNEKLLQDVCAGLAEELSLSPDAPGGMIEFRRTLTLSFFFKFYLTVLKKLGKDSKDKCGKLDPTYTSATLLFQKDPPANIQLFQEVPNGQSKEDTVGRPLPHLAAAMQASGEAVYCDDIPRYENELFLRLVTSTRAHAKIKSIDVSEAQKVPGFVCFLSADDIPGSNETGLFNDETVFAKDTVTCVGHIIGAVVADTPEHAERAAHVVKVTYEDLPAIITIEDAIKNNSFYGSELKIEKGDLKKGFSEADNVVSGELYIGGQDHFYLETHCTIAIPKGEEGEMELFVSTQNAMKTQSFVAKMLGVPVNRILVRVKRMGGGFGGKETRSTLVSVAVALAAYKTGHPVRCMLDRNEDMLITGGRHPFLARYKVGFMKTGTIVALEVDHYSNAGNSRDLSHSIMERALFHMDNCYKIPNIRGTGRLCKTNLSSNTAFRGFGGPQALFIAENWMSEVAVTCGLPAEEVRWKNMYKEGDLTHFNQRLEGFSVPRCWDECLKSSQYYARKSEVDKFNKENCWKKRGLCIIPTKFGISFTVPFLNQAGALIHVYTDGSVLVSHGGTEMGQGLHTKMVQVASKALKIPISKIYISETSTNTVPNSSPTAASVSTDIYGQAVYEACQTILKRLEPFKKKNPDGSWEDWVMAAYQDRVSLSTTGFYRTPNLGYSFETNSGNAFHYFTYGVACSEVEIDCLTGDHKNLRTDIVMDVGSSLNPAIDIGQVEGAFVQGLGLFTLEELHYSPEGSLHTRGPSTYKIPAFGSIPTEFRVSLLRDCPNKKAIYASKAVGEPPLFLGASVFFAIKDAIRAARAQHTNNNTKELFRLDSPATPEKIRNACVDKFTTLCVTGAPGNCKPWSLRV
T1 sequence (P22985 whole entry): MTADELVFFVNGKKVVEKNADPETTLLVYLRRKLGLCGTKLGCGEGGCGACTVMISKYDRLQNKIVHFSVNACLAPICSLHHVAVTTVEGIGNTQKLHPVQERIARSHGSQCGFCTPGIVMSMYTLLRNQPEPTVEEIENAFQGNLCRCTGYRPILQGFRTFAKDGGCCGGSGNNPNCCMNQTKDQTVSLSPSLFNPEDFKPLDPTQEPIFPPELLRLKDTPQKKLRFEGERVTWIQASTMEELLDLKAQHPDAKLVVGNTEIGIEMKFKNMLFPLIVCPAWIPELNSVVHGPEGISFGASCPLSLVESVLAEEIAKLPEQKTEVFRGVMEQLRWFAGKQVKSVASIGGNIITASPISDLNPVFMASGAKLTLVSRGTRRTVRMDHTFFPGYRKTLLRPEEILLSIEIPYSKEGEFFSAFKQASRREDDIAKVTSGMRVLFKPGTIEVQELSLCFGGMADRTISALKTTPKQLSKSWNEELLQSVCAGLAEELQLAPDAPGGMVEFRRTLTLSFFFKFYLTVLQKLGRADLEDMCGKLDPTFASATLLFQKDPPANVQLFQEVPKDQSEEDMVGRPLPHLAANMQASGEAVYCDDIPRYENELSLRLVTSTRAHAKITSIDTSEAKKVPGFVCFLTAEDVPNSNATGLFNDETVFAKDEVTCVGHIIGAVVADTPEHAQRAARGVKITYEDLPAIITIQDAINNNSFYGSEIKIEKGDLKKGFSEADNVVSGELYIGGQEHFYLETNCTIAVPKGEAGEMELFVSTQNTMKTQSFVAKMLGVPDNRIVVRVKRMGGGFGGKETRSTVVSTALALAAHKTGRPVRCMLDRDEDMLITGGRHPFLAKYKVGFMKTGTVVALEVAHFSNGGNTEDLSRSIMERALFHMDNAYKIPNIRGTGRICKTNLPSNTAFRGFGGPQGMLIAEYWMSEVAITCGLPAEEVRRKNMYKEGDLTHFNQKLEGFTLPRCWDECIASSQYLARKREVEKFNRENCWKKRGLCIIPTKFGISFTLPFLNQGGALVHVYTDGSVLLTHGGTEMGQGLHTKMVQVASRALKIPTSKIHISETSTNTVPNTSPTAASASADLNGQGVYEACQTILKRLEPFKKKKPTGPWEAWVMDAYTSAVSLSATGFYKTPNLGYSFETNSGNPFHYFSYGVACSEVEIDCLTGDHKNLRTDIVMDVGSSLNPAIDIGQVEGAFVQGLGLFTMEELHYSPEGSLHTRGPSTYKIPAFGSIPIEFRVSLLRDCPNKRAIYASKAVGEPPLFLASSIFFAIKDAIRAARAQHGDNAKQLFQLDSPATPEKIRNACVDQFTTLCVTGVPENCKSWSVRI

Compound: 1,N^6-ethenoadenine [1,N^6-ε-Ade]
- enzymatic oxidation in rat liver cytosol (Oxidation): neither was found to be oxidized

Compound: 3,N^4-ethenocytosine [3,N^4-ε-Cyt]
- enzymatic oxidation in rat liver cytosol (Oxidation): neither was found to be oxidized

Compound: 7-(2-oxoheptyl)-1,N^2-ethenoguanine [heptanone-1,N^2-ε-Gua]
- enzymatic oxidation in rat liver cytosol (Oxidation): substrates for enzymatic oxidation

Compound: O=c1c2[nH]cnc2nc2[nH]ccn12 [1,N^2-ε-Gua, 1,N^2-ethenoguanine]
- vmax (Oxidation; oxidation in rat liver cytosol, unit of the text): 105 pmol/min/mg
- vmax (Oxidation; oxidation of substrate in rat liver cytosol, unit of Table 1): 105000 pmol/min/mg
- Km (Oxidation; rat, rat liver cytosol, pH 7.6): 84 µM
- enzymatic oxidation in rat liver cytosol (Oxidation): substrates for enzymatic oxidation
- vmax ([1]; consumption of 1,N^2-ε-Gua by XOR purified from bovine milk, Figure 3 legend): 10.1 μmol min^−1 (mg of XOR)^−1
- vmax ([1]; consumption of 1,N^2-ε-Gua by purified bovine XO): 10.1 μmol min^−1 (mg of XO)^−1
- oxidation by purified bovine XO [1]: readily consumed

Compound: OC[C@H]1O[C@@H](n2cnc3c2ncn2ccnc32)[C@H](O)[C@@H]1O [1,N^6-ε-adenosine]
- glycolytic cleavage in rat liver cytosol [2]: Identical observations

Compound: O=c1ccn2c(=O)c3[nH]cnc3nc2[nH]1 [6-oxo-M1G]
- Km [3]: 210 µM
- vmax [3]: 257 nmol/min/mg

Compound: O=c1nc2[nH]ccn2c2nc[nH]c12 [N^2,3-ε-Gua, N^2,3-ethenoguanine]
- enzymatic oxidation in rat liver cytosol (Oxidation): did not result in oxidative metabolism
- oxidation by purified bovine XO [1]: did not result in oxidative metabolism

Compound: O=c1c2[nH]cnc2nc2n1CCCN2 [PGua, 1,N^2-propanoguanine]
- enzymatic oxidation in rat liver cytosol (Oxidation): not oxidized

Compound: Oc1ncnc2[nH]ncc12 [allopurinol]
- inhibition of 1,N^2-ε-Gua metabolite production [4]: inhibited; also recorded: complete inhibition
- inhibition of heptanone-1,N^2-ε-Gua oxidation [5]: inhibited oxidation

Compound: OC[C@H]1O[C@@H](n2cnc3c(O)ncnc32)C[C@@H]1O [dIno, 2′-deoxyinosine]
- efficiency of turnover relative to 1,N^6-ε-dA [6]: approximately 57 fold
